A word on the MIC: it is the smallest concentration in the dilution series that meets the test's criterion for growth inhibition.

Molecules are shown by their SMILES.

In ChEMBL document CHEMBL3352312, “Synthesis of linear and cyclic guazatine derivatives endowed with antibacterial activity” (Bioorg Med Chem Lett, 2014) one finds MIC data, which are given here for 4 molecules.

The test system of the first assay is Streptococcus pyogenes. The experiment in a line: Antibacterial activity against Streptococcus pyogenes ATCC 12344 after 16 to 18 hrs by microbroth dilution method. It counts as functional. The gist of the method:
(§1)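 Broth microdilution in Mueller–Hinton broth following CLSI recommendations. Strains came from ATCC or CCUG collections or the authors' clinical isolates. Compounds were dissolved in DMSO as a 100 mg/ml stock and then diluted in culture medium. Inoculum was 5 × 10⁴ CFU/well. MIC was read after 16–18 h incubation at 35–37 °C.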
For orientation: Dilution methods test growth across graded concentrations, often in twofold steps.
`C#CCNC(=N)NCCCCCCCCNCCCCCCCCNC(=N)N.O=C(O)C(F)(F)F.O=C(O)C(F)(F)F.O=C(O)C(F)(F)F` registered an MIC of 2 µg/mL.
The molecule `C/C=C/CNC(=N)NCCCCCCCCN1CCCCCCCCNC(=N)NC1=O.O=C(O)C(F)(F)F.O=C(O)C(F)(F)F` had an MIC of 2 µg/mL.
In turn, `CN(CCCCCCCCNCCCCCCCCNC(=N)N)C(=N)NCc1ccccc1.O=C(O)C(F)(F)F.O=C(O)C(F)(F)F.O=C(O)C(F)(F)F` registered an MIC of 16 µg/mL.
Consider `C#CCNC(=N)N(C)CCCCCCCCNCCCCCCCCNC(=N)N.O=C(O)C(F)(F)F.O=C(O)C(F)(F)F.O=C(O)C(F)(F)F`, for which the lowest concentration to inhibit growth (MIC) was 16 µg/mL.

The next assay deals with Elizabethkingia meningoseptica. The experiment in a line: Antibacterial activity against Elizabethkingia meningoseptica CCUG 4310 after 16 to 18 hrs by microbroth dilution method. Format: functional. The gist of the method:
as §1
In turn, `C#CCNC(=N)NCCCCCCCCNCCCCCCCCNC(=N)N.O=C(O)C(F)(F)F.O=C(O)C(F)(F)F.O=C(O)C(F)(F)F` showed an MIC of more than 256 µg/mL.
As to `C/C=C/CNC(=N)NCCCCCCCCN1CCCCCCCCNC(=N)NC1=O.O=C(O)C(F)(F)F.O=C(O)C(F)(F)F`, inhibition of growth (MIC) required 128 µg/mL.
The molecule `CN(CCCCCCCCNCCCCCCCCNC(=N)N)C(=N)NCc1ccccc1.O=C(O)C(F)(F)F.O=C(O)C(F)(F)F.O=C(O)C(F)(F)F` came in with a minimum inhibitory concentration (MIC) of 64 µg/mL.
`C#CCNC(=N)N(C)CCCCCCCCNCCCCCCCCNC(=N)N.O=C(O)C(F)(F)F.O=C(O)C(F)(F)F.O=C(O)C(F)(F)F` registered an MIC of 64 µg/mL.

A further assay relates to Acinetobacter baumannii. Kind of assay: Antibacterial activity against Acinetobacter baumannii ATCC 17978 after 16 to 18 hrs by microbroth dilution method. Format: functional. The gist of the method:
as §1
The molecule `C#CCNC(=N)NCCCCCCCCNCCCCCCCCNC(=N)N.O=C(O)C(F)(F)F.O=C(O)C(F)(F)F.O=C(O)C(F)(F)F` had an MIC of 128 µg/mL.
Still for that read-out and setting: under `C/C=C/CNC(=N)NCCCCCCCCN1CCCCCCCCNC(=N)NC1=O.O=C(O)C(F)(F)F.O=C(O)C(F)(F)F` stands 32 µg/mL; under `CN(CCCCCCCCNCCCCCCCCNC(=N)N)C(=N)NCc1ccccc1.O=C(O)C(F)(F)F.O=C(O)C(F)(F)F.O=C(O)C(F)(F)F`, 128 µg/mL.
Still for that read-out and setting: under `C#CCNC(=N)N(C)CCCCCCCCNCCCCCCCCNC(=N)N.O=C(O)C(F)(F)F.O=C(O)C(F)(F)F.O=C(O)C(F)(F)F` stands 256 µg/mL.

The subject of the next assay is Aeromonas hydrophila. The experiment in a line: Antibacterial activity against Aeromonas hydrophila ATCC 7966 after 16 to 18 hrs by microbroth dilution method. Format: functional. The gist of the method: as §1
In the case of `C#CCNC(=N)NCCCCCCCCNCCCCCCCCNC(=N)N.O=C(O)C(F)(F)F.O=C(O)C(F)(F)F.O=C(O)C(F)(F)F`, the MIC turned out to be 256 µg/mL.
On the same count and under the same terms, under `C/C=C/CNC(=N)NCCCCCCCCN1CCCCCCCCNC(=N)NC1=O.O=C(O)C(F)(F)F.O=C(O)C(F)(F)F` stands 64 µg/mL.
Take `CN(CCCCCCCCNCCCCCCCCNC(=N)N)C(=N)NCc1ccccc1.O=C(O)C(F)(F)F.O=C(O)C(F)(F)F.O=C(O)C(F)(F)F`: the minimal inhibitory concentration (MIC) turned out to be 256 µg/mL.
Same read-out and setting: in the case of `C#CCNC(=N)N(C)CCCCCCCCNCCCCCCCCNC(=N)N.O=C(O)C(F)(F)F.O=C(O)C(F)(F)F.O=C(O)C(F)(F)F` it was more than 256 µg/mL.

For a further assay, the system named is Enterococcus faecalis. The experiment in a line: Antibacterial activity against Enterococcus faecalis ATCC 19433 after 16 to 18 hrs by microbroth dilution method. It counts as functional. The gist of the method: as §1
As for `C#CCNC(=N)NCCCCCCCCNCCCCCCCCNC(=N)N.O=C(O)C(F)(F)F.O=C(O)C(F)(F)F.O=C(O)C(F)(F)F`, it took 16 µg/mL to inhibit growth (MIC).
`C/C=C/CNC(=N)NCCCCCCCCN1CCCCCCCCNC(=N)NC1=O.O=C(O)C(F)(F)F.O=C(O)C(F)(F)F` showed an MIC of 8 µg/mL.
As for `CN(CCCCCCCCNCCCCCCCCNC(=N)N)C(=N)NCc1ccccc1.O=C(O)C(F)(F)F.O=C(O)C(F)(F)F.O=C(O)C(F)(F)F`, inhibition of growth (MIC) required 16 µg/mL.
Take `C#CCNC(=N)N(C)CCCCCCCCNCCCCCCCCNC(=N)N.O=C(O)C(F)(F)F.O=C(O)C(F)(F)F.O=C(O)C(F)(F)F`: the MIC stood at 8 µg/mL.

The test system of a further assay is Bacillus subtilis. The experiment in a line: Antibacterial activity against Bacillus subtilis ATCC 6633 after 16 to 18 hrs by microbroth dilution method. It counts as functional. The gist of the method: as §1
On to `C#CCNC(=N)NCCCCCCCCNCCCCCCCCNC(=N)N.O=C(O)C(F)(F)F.O=C(O)C(F)(F)F.O=C(O)C(F)(F)F`, for which the minimal inhibitory concentration (MIC) amounted to 4 µg/mL.
The same measure, in the same setting: in the case of `C/C=C/CNC(=N)NCCCCCCCCN1CCCCCCCCNC(=N)NC1=O.O=C(O)C(F)(F)F.O=C(O)C(F)(F)F` it was 4 µg/mL; in that of `CN(CCCCCCCCNCCCCCCCCNC(=N)N)C(=N)NCc1ccccc1.O=C(O)C(F)(F)F.O=C(O)C(F)(F)F.O=C(O)C(F)(F)F`, more than 256 µg/mL.
`C#CCNC(=N)N(C)CCCCCCCCNCCCCCCCCNC(=N)N.O=C(O)C(F)(F)F.O=C(O)C(F)(F)F.O=C(O)C(F)(F)F` registered an MIC of 256 µg/mL.

Another assay deals with Pseudomonas aeruginosa. The experiment in a line: Antibacterial activity against Pseudomonas aeruginosa ATCC 27853 after 16 to 18 hrs by microbroth dilution method. It counts as functional. The gist of the method: as §1
As to `C#CCNC(=N)NCCCCCCCCNCCCCCCCCNC(=N)N.O=C(O)C(F)(F)F.O=C(O)C(F)(F)F.O=C(O)C(F)(F)F`, the minimal inhibitory concentration (MIC) was determined as 256 µg/mL.
Same read-out and setting: in the case of `C/C=C/CNC(=N)NCCCCCCCCN1CCCCCCCCNC(=N)NC1=O.O=C(O)C(F)(F)F.O=C(O)C(F)(F)F` it was 256 µg/mL.
Turning to `CN(CCCCCCCCNCCCCCCCCNC(=N)N)C(=N)NCc1ccccc1.O=C(O)C(F)(F)F.O=C(O)C(F)(F)F.O=C(O)C(F)(F)F`, the MIC is 32 µg/mL.
Turning to `C#CCNC(=N)N(C)CCCCCCCCNCCCCCCCCNC(=N)N.O=C(O)C(F)(F)F.O=C(O)C(F)(F)F.O=C(O)C(F)(F)F`, the lowest concentration to inhibit growth (MIC) was 32 µg/mL.

Another assay concerns Escherichia coli. The experiment in a line: Antibacterial activity against Escherichia coli CCUGT after 16 to 18 hrs by microbroth dilution method. Format: functional. The gist of the method: as §1
As for `C#CCNC(=N)NCCCCCCCCNCCCCCCCCNC(=N)N.O=C(O)C(F)(F)F.O=C(O)C(F)(F)F.O=C(O)C(F)(F)F`, it took 16 µg/mL to inhibit growth (MIC).
`C/C=C/CNC(=N)NCCCCCCCCN1CCCCCCCCNC(=N)NC1=O.O=C(O)C(F)(F)F.O=C(O)C(F)(F)F` displayed an MIC of 64 µg/mL.
Same read-out and setting: in the case of `CN(CCCCCCCCNCCCCCCCCNC(=N)N)C(=N)NCc1ccccc1.O=C(O)C(F)(F)F.O=C(O)C(F)(F)F.O=C(O)C(F)(F)F` it was more than 256 µg/mL; in that of `C#CCNC(=N)N(C)CCCCCCCCNCCCCCCCCNC(=N)N.O=C(O)C(F)(F)F.O=C(O)C(F)(F)F.O=C(O)C(F)(F)F`, more than 256 µg/mL.

The subject of another assay is Staphylococcus epidermidis. The experiment in a line: Antibacterial activity against Staphylococcus epidermidis ATCC 14990 after 16 to 18 hrs by microbroth dilution method. Format: functional. The gist of the method:
as §1
Regarding `C#CCNC(=N)NCCCCCCCCNCCCCCCCCNC(=N)N.O=C(O)C(F)(F)F.O=C(O)C(F)(F)F.O=C(O)C(F)(F)F`, it took 4 µg/mL to inhibit growth (MIC).
`C/C=C/CNC(=N)NCCCCCCCCN1CCCCCCCCNC(=N)NC1=O.O=C(O)C(F)(F)F.O=C(O)C(F)(F)F` yielded an MIC of 4 µg/mL.
Still for that read-out and setting: under `CN(CCCCCCCCNCCCCCCCCNC(=N)N)C(=N)NCc1ccccc1.O=C(O)C(F)(F)F.O=C(O)C(F)(F)F.O=C(O)C(F)(F)F` stands 32 µg/mL; under `C#CCNC(=N)N(C)CCCCCCCCNCCCCCCCCNC(=N)N.O=C(O)C(F)(F)F.O=C(O)C(F)(F)F.O=C(O)C(F)(F)F`, 16 µg/mL.

For a further assay, the system named is Klebsiella pneumoniae. Kind of assay: Antibacterial activity against Klebsiella pneumoniae ATCC 13833 after 16 to 18 hrs by microbroth dilution method. Format: functional. The gist of the method:
as §1
Molecule `C#CCNC(=N)NCCCCCCCCNCCCCCCCCNC(=N)N.O=C(O)C(F)(F)F.O=C(O)C(F)(F)F.O=C(O)C(F)(F)F` came in with an MIC of 32 µg/mL.
Take `C/C=C/CNC(=N)NCCCCCCCCN1CCCCCCCCNC(=N)NC1=O.O=C(O)C(F)(F)F.O=C(O)C(F)(F)F`: 32 µg/mL was the least that counted as inhibitory (MIC).
Still for that read-out and setting: in the case of `CN(CCCCCCCCNCCCCCCCCNC(=N)N)C(=N)NCc1ccccc1.O=C(O)C(F)(F)F.O=C(O)C(F)(F)F.O=C(O)C(F)(F)F` it was 32 µg/mL; in that of `C#CCNC(=N)N(C)CCCCCCCCNCCCCCCCCNC(=N)N.O=C(O)C(F)(F)F.O=C(O)C(F)(F)F.O=C(O)C(F)(F)F`, 16 µg/mL.
